In general, MIC refers to the least concentration at which growth counts as inhibited.

This note sets out measurements from ChEMBL document CHEMBL3244142, “Antifungal properties of 2-bromo-3-fluorosuccinic acid esters and related compounds” (1977).

The subject of assay [1] is Aspergillus niger. Briefly: Antifungal activity against Aspergillus niger ATCC 1004 at <100 ug/ml at pH 5.6 after 5 days in presence of 10% beef serum. The class given is functional, organism-based. A digest of the protocol: (§1)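 Agar-dilution MIC in Sabouraud dextrose agar at pH 5.6 or 7.0, with or without 10% beef serum. Plates were incubated at 28 °C for 5 days. MIC is the lowest concentration (µg/mL) giving 100% inhibition. Steps were 1 µg/mL up to 10, 2 µg/mL from 10–20, and 10 µg/mL from 20–100; 100 µg/mL was the top level, and no inhibition there is scored as >100.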

For assay [2], the system named is Aspergillus niger. Briefly: Antifungal activity against Aspergillus niger ATCC 1004 at <100 ug/ml at pH 7 after 5 days in absence of 10% beef serum. In kind it is functional, organism-based. In short, it runs like this: as §1
The subject of assay [3] is Aspergillus niger. Briefly: Antifungal activity against Aspergillus niger ATCC 1004 at <100 ug/ml at pH 7 after 5 days in presence of 10% beef serum. In kind it is functional, organism-based. In short, it runs like this:
as §1

Assay [4] deals with Trichophyton mentagrophytes. Briefly: Antifungal activity against Trichophyton mentagrophytes ATCC 9129 at pH 5.6 after 5 days in absence of 10% beef serum. In kind it is functional. To be noted: Trichophyton mentagrophytes, ATCC 9129, 120 h; read-out: MIC. A digest of the protocol: as §1
Assay [5] deals with Trichophyton mentagrophytes. Briefly: Antifungal activity against Trichophyton mentagrophytes ATCC 9129 at pH 5.6 after 5 days in presence of 10% beef serum. The class given is functional. To be noted: Trichophyton mentagrophytes, ATCC 9129, 120 h; read-out: MIC. In short, it runs like this:
as §1

The test system of assay [6] is Trichophyton mentagrophytes. Briefly: Antifungal activity against Trichophyton mentagrophytes ATCC 9129 at pH 7 after 5 days in absence of 10% beef serum. In kind it is functional. The note with it: Trichophyton mentagrophytes, ATCC 9129, 120 h; read-out: MIC. In short, it runs like this:
as §1

The test system of assay [7] is Trichophyton mentagrophytes. In words: Antifungal activity against Trichophyton mentagrophytes ATCC 9129 at <100 ug/ml at pH 7 after 5 days in presence of 10% beef serum. The class given is functional, organism-based. A digest of the protocol: as §1
In assay [8] the test system is Aspergillus niger. In words: Antifungal activity against Aspergillus niger ATCC 1004 at <100 ug/ml at pH 5.6 after 5 days in absence of 10% beef serum. In kind it is functional, organism-based. A digest of the protocol: as §1
Assay [9] relates to Mucor mucedo. Briefly: Antifungal activity against Mucor mucedo ATCC 7941 at <100 ug/ml at pH 7 after 20 h in absence of 10% beef serum.
For assay [10], the system named is Mucor mucedo. In words: Antifungal activity against Mucor mucedo ATCC 7941 at <100 ug/ml at pH 7 after 20 h in presence of 10% beef serum.
The subject of assay [11] is Mucor mucedo. Briefly: Antifungal activity against Mucor mucedo ATCC 7941 at <100 ug/ml at pH 5.6 after 20 h in absence of 10% beef serum.
In assay [12] the test system is Mucor mucedo. Briefly: Antifungal activity against Mucor mucedo ATCC 7941 at <100 ug/ml at pH 5.6 after 20 h in presence of 10% beef serum.
Assay [13] has as its system Candida albicans. Briefly: Antifungal activity against Candida albicans ATCC 10231 at <100 ug/ml at pH 7 after 20 h in absence of 10% beef serum.
For assay [14], the system named is Candida albicans. In words: Antifungal activity against Candida albicans ATCC 10231 at <100 ug/ml at pH 7 after 20 h in presence of 10% beef serum.
The test system of assay [15] is Candida albicans. In words: Antifungal activity against Candida albicans ATCC 10231 at <100 ug/ml at pH 5.6 after 20 h in absence of 10% beef serum.
The subject of assay [16] is Candida albicans. In words: Antifungal activity against Candida albicans ATCC 10231 at <100 ug/ml at pH 5.6 after 20 h in presence of 10% beef serum.
The subject of assay [17] is Trichophyton mentagrophytes. Briefly: Antifungal activity against Trichophyton mentagrophytes ATCC 9129 at pH 7 after 5 days in presence of 10% beef serum. In kind it is functional. The note with it: Trichophyton mentagrophytes, ATCC 9129, 120 h; read-out: MIC. A digest of the protocol:
as §1

Assay [18] deals with Mucor mucedo. Briefly: Antifungal activity against Mucor mucedo ATCC 7941 at pH 7 after 20 h in absence of 10% beef serum. The note with it: ATCC 7941, 20 h.
Assay [19] has as its system Mucor mucedo. In words: Antifungal activity against Mucor mucedo ATCC 7941 at pH 5.6 after 20 h in presence of 10% beef serum. To be noted: ATCC 7941, 20 h.
The test system of assay [20] is Candida albicans. Briefly: Antifungal activity against Candida albicans ATCC 10231 at pH 7 after 20 h in absence of 10% beef serum. To be noted: ATCC 10231, 20 h.
The subject of assay [21] is Candida albicans. Briefly: Antifungal activity against Candida albicans ATCC 10231 at pH 7 after 20 h in presence of 10% beef serum. The note with it: ATCC 10231, 20 h.
For assay [22], the system named is Candida albicans. Briefly: Antifungal activity against Candida albicans ATCC 10231 at pH 5.6 after 20 h in absence of 10% beef serum. To be noted: ATCC 10231, 20 h.
In assay [23] the test system is Candida albicans. In words: Antifungal activity against Candida albicans ATCC 10231 at pH 5.6 after 20 h in presence of 10% beef serum. To be noted: ATCC 10231, 20 h.
Assay [24] relates to Mucor mucedo. Briefly: Antifungal activity against Mucor mucedo ATCC 7941 at pH 7 after 20 h in presence of 10% beef serum. The note with it: ATCC 7941, 20 h.

Converted amounts (≈) assume the structure as drawn. Where a name gives a salt, the structure may show the parent alone. The source made the active and inactive calls. No cut-off for these calls is given here.

`CCCCOC(=O)/C=C/C(=O)OCCCC`: the inhibition entry (in the assay on Aspergillus niger [1]; in the assay with Aspergillus niger [2]; with Aspergillus niger [3]; in assay [7]; in the assay on Aspergillus niger [8]; in the assay on Mucor mucedo [9]) was “inactive” in each case. In addition, the inhibition entry in the assay on Mucor mucedo [10], with Mucor mucedo [11], in the assay on Mucor mucedo [12], with Candida albicans [13], in the assay on Candida albicans [14] and in the assay on Candida albicans [15] was “inactive” each time. Besides, the inhibition result in the assay on Candida albicans [16] is “inactive”. The MIC in assay [4] came to 7 µg/mL (≈ 30.7 µM); in assay [5] it was 60 µg/mL; in assay [6], 30 µg/mL (≈ 131 µM).

Consider `CCCCOC(=O)[C@H](F)[C@@H](Br)C(=O)OCCCC` (relative stereo), for which the inhibition result in the assay with Aspergillus niger [1], with Aspergillus niger [2], in the assay with Aspergillus niger [3], in the assay on Aspergillus niger [8] and in the assay with Mucor mucedo [10] was “inactive” in each case. The MIC is below 1 µg/mL in assay [4]; 30 µg/mL in assay [5]; 30 µg/mL (≈ 91.7 µM) in assay [6]; 50 µg/mL in assay [17]; 14 µg/mL (≈ 42.8 µM) in the assay on Mucor mucedo [18]; 80 µg/mL in the assay on Mucor mucedo [19]. Also, the minimal inhibitory concentration (MIC) in the assay with Candida albicans [20] worked out at 30 µg/mL (≈ 91.7 µM); in the assay on Candida albicans [21] it was 90 µg/mL; in the assay with Candida albicans [22], 20 µg/mL (≈ 61.1 µM); in the assay on Candida albicans [23] it was 80 µg/mL.

On to `CCCOC(=O)/C=C\C(=O)OCCC`, for which the inhibition entry with Aspergillus niger [1], in the assay with Aspergillus niger [2], in the assay with Aspergillus niger [3], in the assay on Aspergillus niger [8], with Mucor mucedo [9] and in the assay with Mucor mucedo [10] was “inactive” throughout. Moreover, the inhibition result in the assay with Mucor mucedo [11], with Mucor mucedo [12], in the assay with Candida albicans [13], in the assay on Candida albicans [14], in the assay on Candida albicans [15] and with Candida albicans [16] was “inactive” in each case. In addition, the MIC in [4] was determined as 14 µg/mL (≈ 69.9 µM); in [5], 40 µg/mL; in [6] it was 50 µg/mL (≈ 250 µM); in assay [17], 60 µg/mL.

For `COC(=O)CC(F)C(Br)C(=O)OC` (stereo unspecified), the inhibition entry with Aspergillus niger [1], in the assay on Aspergillus niger [2], with Aspergillus niger [3] and in the assay with Aspergillus niger [8] was “inactive” each time. Also, the MIC in assay [4] stood at 16 µg/mL (≈ 62.2 µM); in assay [5], 18 µg/mL; in [6], 16 µg/mL (≈ 62.2 µM); in [17], 40 µg/mL; in the assay on Mucor mucedo [18], 40 µg/mL (≈ 156 µM); with Mucor mucedo [24], 60 µg/mL. In addition, the MIC with Mucor mucedo [19] was 50 µg/mL; in the assay on Candida albicans [20], 90 µg/mL (≈ 350 µM); in the assay on Candida albicans [21], 90 µg/mL; with Candida albicans [22], 90 µg/mL (≈ 350 µM); in the assay with Candida albicans [23] it was 90 µg/mL.

With `COC(=O)C(Br)CF` (stereo unspecified), the inhibition entry (in the assay on Aspergillus niger [1]; in the assay on Aspergillus niger [2]; in the assay with Aspergillus niger [3]; in assay [7]; in the assay with Aspergillus niger [8]; with Candida albicans [13]) was “inactive” each time. The inhibition result in the assay on Candida albicans [14], in the assay with Candida albicans [15] and in the assay on Candida albicans [16] was “inactive” throughout. The MIC in [4] was found to be 50 µg/mL (≈ 270 µM); in assay [5], 100 µg/mL; in assay [6], 100 µg/mL (≈ 541 µM); with Mucor mucedo [18] it was 9 µg/mL (≈ 48.7 µM); in the assay on Mucor mucedo [24] it was 30 µg/mL; in the assay on Mucor mucedo [19] it was 18 µg/mL.

`CCCCOC(=O)[C@@H](F)[C@@H](Br)C(=O)OCCCC` (relative stereo): the inhibition result with Aspergillus niger [1], with Aspergillus niger [2], with Aspergillus niger [3] and in the assay on Aspergillus niger [8] was “inactive” throughout. Further, the minimum inhibitory concentration (MIC) turned out to be 3 µg/mL (≈ 9.17 µM) in assay [4]; 20 µg/mL in assay [5]; 4 µg/mL (≈ 12.2 µM) in assay [6]; 30 µg/mL in [17]; 20 µg/mL (≈ 61.1 µM) in the assay on Mucor mucedo [18]; 50 µg/mL in the assay on Mucor mucedo [24]. The MIC in the assay on Mucor mucedo [19] came to 30 µg/mL; in the assay with Candida albicans [20], 40 µg/mL (≈ 122 µM); in the assay with Candida albicans [21], 50 µg/mL; with Candida albicans [22], 9 µg/mL (≈ 27.5 µM); with Candida albicans [23] it was 20 µg/mL.

In the case of `CCOC(=O)/C=C\C(=O)OCC` [DIETHYL MALEATE], the inhibition entry in the assay on Aspergillus niger [1], with Aspergillus niger [2], in the assay on Aspergillus niger [3], in the assay on Aspergillus niger [8], in the assay on Mucor mucedo [9] and with Mucor mucedo [10] was “inactive” each time. Besides, the inhibition entry with Mucor mucedo [11], in the assay on Mucor mucedo [12], in the assay on Candida albicans [13], in the assay on Candida albicans [14], with Candida albicans [15] and in the assay with Candida albicans [16] was “inactive” in each case. Also, the MIC in [4] was 50 µg/mL; in assay [5], 60 µg/mL; in assay [6] it was 90 µg/mL; in assay [17], 100 µg/mL.

In the case of `CCCCCOC(=O)/C=C\C(=O)OCCCCC`, the inhibition result in the assay with Aspergillus niger [1], with Aspergillus niger [2], in the assay on Aspergillus niger [3], with Aspergillus niger [8], with Mucor mucedo [9] and with Mucor mucedo [10] was “inactive” in each case. The inhibition result in the assay with Mucor mucedo [11], in the assay on Mucor mucedo [12], in the assay with Candida albicans [13], in the assay with Candida albicans [14], with Candida albicans [15] and in the assay with Candida albicans [16] was “inactive” each time. Also, the MIC in [4] came out at 10 µg/mL (≈ 39 µM); in assay [5] it was 50 µg/mL; in assay [6], 30 µg/mL (≈ 117 µM); in [17] it was 60 µg/mL.

As to `COC(=O)/C=C\C(=O)OC` [DIMETHYL MALEATE], the inhibition result in the assay with Aspergillus niger [1], in the assay with Aspergillus niger [2], in the assay on Aspergillus niger [3], with Aspergillus niger [8], in the assay with Mucor mucedo [9] and in the assay with Mucor mucedo [10] was “inactive” in each case. The inhibition entry in the assay on Mucor mucedo [11], with Mucor mucedo [12], with Candida albicans [13], in the assay on Candida albicans [14], in the assay on Candida albicans [15] and with Candida albicans [16] was “inactive” throughout. The MIC in [4] is 40 µg/mL; in [5], 50 µg/mL; in assay [6], 30 µg/mL; in assay [17] it was 60 µg/mL.

Take `CCCCOC(=O)/C=C\C(=O)OCCCC`: the inhibition entry in the assay on Aspergillus niger [1], in the assay on Aspergillus niger [2], with Aspergillus niger [3], with Aspergillus niger [8], with Mucor mucedo [9] and in the assay with Mucor mucedo [10] was “inactive” throughout. Moreover, the inhibition result in the assay on Mucor mucedo [11], with Mucor mucedo [12], in the assay with Candida albicans [13], with Candida albicans [14], in the assay on Candida albicans [15] and with Candida albicans [16] was “inactive” throughout. In addition, the MIC was found to be 8 µg/mL (≈ 35 µM) in assay [4], 30 µg/mL in assay [5], 30 µg/mL (≈ 131 µM) in assay [6] and 50 µg/mL in [17].
